Data from ChEMBL document CHEMBL4138137, “Discovery of Novel 5-(Piperazine-1-carbonyl)pyridin-2(1H)-one Derivatives as Orally eIF4A3-Selective Inhibitors” (ACS Med Chem Lett, 2017).
Converted amounts (≈) assume the structure as drawn.

Key:
[1] = molecular target: Eukaryotic initiation factor 4A-III (Homo sapiens, UniProt P38919); assay: Inhibition of MLN51-induced full length recombinant human N-terminal His6/SUMO-tagged eIF4A3 RNA dependent ATPase activity expressed in Escherichia coli BL21(DE3) using single stranded poly(U) RNA as substrate after 30 mins by ADP-Glo luminescence assay
Eukaryotic initiation factor 4A-III, sequence (P38919 whole entry): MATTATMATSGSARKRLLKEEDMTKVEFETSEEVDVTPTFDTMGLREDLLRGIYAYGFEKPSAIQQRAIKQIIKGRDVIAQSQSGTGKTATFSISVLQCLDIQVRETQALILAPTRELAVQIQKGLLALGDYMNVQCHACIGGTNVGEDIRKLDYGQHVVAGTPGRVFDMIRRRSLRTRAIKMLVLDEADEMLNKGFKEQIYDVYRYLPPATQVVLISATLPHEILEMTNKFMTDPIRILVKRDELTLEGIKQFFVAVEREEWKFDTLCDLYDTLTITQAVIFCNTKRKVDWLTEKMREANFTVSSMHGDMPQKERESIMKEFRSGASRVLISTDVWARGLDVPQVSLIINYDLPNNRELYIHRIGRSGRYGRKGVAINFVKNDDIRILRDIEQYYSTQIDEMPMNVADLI
How it was run: (§1)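 IC50 reported as the mean of duplicate experiments with 95% confidence intervals.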

[2] = Solubility of the compound at pH 6.8; format: physicochemical; conditions: buffer
How it was run: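 Solubility measured at pH 6.8.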

[3] = Metabolic stability in mouse microsomes; format: ADME, Microsome; conditions: read-out: Stability
How it was run: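 Metabolic stability measured in mouse liver microsomes, expressed in μL/min/mg.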

[4] = AUC (0 to 8 hrs) in ICR mouse at 1 mg/kg, po administered as cassette dose; format: ADME, organism-based; set-up: dose 1 mg/kg, time < 8 hr, route oral; conditions: in vivo
How it was run: (§2)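 Cassette PK in male ICR mice, n = 3; dosed i.v. at 0.1 mg/kg and p.o. at 1 mg/kg. AUC taken over 0 to 8 h after oral dosing; bioavailability derived from the oral and i.v. exposures.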

[5] = Oral bioavailability in ICR mouse at 1 mg/kg administered as cassette dose; format: ADME, organism-based; conditions: in vivo; how it was run: as §2
[6] = test system: HCT-116; assay: Growth inhibition of human HCT116 cells after 3 days by CellTiter-Glo luminescence assay; format: functional; conditions: HCT-116, 72 h
How it was run: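 HCT-116 cells exposed to compound for 72 h; growth read as intracellular ATP amount. GI50 derived by curve fitting. Data representative of three independent experiments.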

[7] = molecular target: MDR1 (ABCB1, P-glycoprotein) (Homo sapiens, UniProt P08183); assay: Substrate activity at MDR1 (unknown origin) assessed as efflux ratio of permeability; format: ADME; conditions: not told
MDR1 (ABCB1, P-glycoprotein), sequence (P08183 whole entry): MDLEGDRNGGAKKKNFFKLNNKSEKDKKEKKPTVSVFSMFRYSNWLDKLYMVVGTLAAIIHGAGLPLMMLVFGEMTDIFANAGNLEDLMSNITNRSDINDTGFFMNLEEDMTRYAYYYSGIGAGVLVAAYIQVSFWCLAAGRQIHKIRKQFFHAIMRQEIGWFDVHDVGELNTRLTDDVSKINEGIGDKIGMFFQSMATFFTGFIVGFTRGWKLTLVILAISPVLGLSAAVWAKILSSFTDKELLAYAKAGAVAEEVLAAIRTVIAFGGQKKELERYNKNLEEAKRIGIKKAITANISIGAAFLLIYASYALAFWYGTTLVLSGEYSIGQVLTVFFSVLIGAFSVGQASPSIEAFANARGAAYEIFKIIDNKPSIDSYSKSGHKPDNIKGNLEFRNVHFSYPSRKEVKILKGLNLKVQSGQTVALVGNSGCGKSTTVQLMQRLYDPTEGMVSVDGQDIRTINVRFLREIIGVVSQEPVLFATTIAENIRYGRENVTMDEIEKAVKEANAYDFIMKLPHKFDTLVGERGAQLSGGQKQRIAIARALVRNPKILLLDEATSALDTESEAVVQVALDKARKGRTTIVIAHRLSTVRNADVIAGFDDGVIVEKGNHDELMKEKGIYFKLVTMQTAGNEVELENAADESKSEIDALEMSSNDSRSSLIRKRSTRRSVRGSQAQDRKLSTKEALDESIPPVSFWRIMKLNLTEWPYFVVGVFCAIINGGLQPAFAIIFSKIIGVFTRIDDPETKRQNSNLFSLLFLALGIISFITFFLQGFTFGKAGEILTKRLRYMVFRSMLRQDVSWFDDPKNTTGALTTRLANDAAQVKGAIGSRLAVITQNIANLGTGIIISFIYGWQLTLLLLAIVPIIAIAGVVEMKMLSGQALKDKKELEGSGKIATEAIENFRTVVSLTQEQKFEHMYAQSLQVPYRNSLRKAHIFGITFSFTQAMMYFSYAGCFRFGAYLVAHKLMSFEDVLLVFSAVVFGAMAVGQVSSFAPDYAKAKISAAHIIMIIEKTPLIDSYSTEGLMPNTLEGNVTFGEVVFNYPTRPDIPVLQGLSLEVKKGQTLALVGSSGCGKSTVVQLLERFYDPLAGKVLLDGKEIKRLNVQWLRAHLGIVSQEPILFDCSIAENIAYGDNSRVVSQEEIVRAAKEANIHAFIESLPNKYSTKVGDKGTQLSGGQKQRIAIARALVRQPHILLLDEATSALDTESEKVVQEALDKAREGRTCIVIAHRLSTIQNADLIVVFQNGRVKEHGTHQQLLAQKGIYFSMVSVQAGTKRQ
How it was run: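 Efflux ratio measured in vitro in an MDR1-overexpressing cell line.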

[8] = molecular target: Eukaryotic initiation factor 4A-I (Homo sapiens, UniProt P60842); assay: Inhibition of eIF4G-induced full length recombinant human N-terminal His6/SUMO-tagged eIF4A1 RNA dependent ATPase activity expressed in Escherichia coli BL21(DE3) using single stranded poly(U) RNA as substrate after 40 mins by ADP-Glo luminescence assay; how it was run: as §1
Eukaryotic initiation factor 4A-I, sequence (P60842 whole entry): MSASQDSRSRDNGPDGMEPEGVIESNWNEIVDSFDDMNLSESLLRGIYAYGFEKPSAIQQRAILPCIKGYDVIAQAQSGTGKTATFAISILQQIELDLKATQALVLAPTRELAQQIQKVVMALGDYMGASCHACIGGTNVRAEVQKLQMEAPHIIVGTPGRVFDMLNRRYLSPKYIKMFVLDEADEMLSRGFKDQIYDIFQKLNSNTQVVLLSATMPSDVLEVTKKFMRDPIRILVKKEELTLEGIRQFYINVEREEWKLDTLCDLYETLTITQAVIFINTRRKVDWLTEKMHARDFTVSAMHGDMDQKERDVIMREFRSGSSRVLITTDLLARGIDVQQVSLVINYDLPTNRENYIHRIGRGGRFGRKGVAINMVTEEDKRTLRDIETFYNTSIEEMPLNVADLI

[9] = molecular target: Eukaryotic initiation factor 4A-II (Homo sapiens, UniProt Q14240); assay: Inhibition of eIF4G-induced full length recombinant human N-terminal His6/SUMO-tagged eIF4A2 RNA dependent ATPase activity using single stranded poly(U) RNA as substrate after 40 mins by ADP-Glo luminescence assay; how it was run: as §1
Eukaryotic initiation factor 4A-II, sequence (Q14240 whole entry): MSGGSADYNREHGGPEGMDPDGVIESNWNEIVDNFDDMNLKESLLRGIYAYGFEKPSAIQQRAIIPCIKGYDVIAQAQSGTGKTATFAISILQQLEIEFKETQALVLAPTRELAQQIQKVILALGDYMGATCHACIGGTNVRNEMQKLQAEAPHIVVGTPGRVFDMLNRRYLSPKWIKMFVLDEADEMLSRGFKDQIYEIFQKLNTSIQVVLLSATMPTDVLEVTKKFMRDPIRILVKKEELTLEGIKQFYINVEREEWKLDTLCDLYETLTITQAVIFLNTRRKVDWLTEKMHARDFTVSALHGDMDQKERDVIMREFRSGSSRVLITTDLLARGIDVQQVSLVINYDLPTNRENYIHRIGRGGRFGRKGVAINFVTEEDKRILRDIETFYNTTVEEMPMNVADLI

[10] = molecular target: U5 small nuclear ribonucleoprotein 200 kDa helicase (Homo sapiens, UniProt O75643); assay: Inhibition of human recombinant N-terminal full length His-tagged BRR2 RNA dependent ATPase activity expressed in baculovirus infected Sf9 insect cells using single stranded poly(U) RNA as substrate after 30 mins by ADP-Glo luminescence assay; how it was run: as §1
U5 small nuclear ribonucleoprotein 200 kDa helicase, sequence (O75643 whole entry): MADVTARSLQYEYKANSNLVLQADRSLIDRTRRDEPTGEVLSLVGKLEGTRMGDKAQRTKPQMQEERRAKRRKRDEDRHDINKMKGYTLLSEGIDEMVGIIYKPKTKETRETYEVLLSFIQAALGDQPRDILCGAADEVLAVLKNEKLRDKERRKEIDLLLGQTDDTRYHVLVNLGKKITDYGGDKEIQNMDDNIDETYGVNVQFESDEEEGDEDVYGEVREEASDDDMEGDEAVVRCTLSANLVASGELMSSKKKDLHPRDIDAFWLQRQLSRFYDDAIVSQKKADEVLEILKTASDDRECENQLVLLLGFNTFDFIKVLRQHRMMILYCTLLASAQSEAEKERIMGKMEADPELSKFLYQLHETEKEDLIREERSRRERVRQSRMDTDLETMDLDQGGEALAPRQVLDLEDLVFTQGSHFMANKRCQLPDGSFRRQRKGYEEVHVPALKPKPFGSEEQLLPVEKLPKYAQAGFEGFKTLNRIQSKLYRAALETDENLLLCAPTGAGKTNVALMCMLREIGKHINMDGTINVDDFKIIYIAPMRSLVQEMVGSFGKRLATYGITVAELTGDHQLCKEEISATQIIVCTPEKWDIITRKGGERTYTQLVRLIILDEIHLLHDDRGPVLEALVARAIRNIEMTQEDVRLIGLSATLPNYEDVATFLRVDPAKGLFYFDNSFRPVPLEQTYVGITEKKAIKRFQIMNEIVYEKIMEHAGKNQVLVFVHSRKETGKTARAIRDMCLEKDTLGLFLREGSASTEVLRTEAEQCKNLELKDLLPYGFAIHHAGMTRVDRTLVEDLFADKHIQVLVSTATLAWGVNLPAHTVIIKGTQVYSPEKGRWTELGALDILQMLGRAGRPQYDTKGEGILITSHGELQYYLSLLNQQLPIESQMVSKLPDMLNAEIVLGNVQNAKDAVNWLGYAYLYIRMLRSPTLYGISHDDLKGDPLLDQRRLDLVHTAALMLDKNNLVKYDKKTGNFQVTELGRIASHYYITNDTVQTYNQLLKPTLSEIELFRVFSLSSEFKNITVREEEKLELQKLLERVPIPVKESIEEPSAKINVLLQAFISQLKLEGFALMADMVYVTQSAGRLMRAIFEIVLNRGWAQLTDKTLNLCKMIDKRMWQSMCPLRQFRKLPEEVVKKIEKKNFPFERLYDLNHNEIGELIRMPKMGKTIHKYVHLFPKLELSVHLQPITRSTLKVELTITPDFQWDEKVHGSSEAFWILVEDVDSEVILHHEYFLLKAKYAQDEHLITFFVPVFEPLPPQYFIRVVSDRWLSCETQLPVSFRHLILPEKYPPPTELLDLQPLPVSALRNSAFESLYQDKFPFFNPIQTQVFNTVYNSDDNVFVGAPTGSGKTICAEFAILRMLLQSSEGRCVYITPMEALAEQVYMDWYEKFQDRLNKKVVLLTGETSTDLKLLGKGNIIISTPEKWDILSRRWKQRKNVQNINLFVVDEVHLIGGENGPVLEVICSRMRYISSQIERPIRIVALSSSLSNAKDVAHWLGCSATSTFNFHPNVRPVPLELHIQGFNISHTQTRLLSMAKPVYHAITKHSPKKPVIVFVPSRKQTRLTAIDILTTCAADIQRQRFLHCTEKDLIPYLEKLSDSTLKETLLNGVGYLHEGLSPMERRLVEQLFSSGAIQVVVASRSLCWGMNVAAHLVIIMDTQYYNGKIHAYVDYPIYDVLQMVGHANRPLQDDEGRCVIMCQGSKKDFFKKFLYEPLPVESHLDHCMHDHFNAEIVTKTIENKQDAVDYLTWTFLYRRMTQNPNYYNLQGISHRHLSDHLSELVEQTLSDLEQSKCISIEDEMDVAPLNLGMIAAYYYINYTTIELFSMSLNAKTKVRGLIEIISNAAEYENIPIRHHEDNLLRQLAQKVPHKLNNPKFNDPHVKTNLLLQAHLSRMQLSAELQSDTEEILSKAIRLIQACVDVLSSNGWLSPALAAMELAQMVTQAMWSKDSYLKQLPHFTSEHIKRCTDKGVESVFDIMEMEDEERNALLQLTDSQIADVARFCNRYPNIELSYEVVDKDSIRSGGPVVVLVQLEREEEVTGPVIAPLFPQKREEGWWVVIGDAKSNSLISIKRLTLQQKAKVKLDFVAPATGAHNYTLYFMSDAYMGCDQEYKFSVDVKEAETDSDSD

[11] = molecular target: T1, ATP-dependent RNA helicase DHX29 (Homo sapiens, UniProt Q7Z478); assay: Inhibition of human recombinant N-terminal full length FLAG-His-tagged DHX29 RNA dependent ATPase activity expressed in baculovirus infected Sf9 insect cells using single stranded poly(U) RNA as substrate after 30 mins by ADP-Glo luminescence assay; how it was run: as §1
T1 sequence (Q7Z478 whole entry): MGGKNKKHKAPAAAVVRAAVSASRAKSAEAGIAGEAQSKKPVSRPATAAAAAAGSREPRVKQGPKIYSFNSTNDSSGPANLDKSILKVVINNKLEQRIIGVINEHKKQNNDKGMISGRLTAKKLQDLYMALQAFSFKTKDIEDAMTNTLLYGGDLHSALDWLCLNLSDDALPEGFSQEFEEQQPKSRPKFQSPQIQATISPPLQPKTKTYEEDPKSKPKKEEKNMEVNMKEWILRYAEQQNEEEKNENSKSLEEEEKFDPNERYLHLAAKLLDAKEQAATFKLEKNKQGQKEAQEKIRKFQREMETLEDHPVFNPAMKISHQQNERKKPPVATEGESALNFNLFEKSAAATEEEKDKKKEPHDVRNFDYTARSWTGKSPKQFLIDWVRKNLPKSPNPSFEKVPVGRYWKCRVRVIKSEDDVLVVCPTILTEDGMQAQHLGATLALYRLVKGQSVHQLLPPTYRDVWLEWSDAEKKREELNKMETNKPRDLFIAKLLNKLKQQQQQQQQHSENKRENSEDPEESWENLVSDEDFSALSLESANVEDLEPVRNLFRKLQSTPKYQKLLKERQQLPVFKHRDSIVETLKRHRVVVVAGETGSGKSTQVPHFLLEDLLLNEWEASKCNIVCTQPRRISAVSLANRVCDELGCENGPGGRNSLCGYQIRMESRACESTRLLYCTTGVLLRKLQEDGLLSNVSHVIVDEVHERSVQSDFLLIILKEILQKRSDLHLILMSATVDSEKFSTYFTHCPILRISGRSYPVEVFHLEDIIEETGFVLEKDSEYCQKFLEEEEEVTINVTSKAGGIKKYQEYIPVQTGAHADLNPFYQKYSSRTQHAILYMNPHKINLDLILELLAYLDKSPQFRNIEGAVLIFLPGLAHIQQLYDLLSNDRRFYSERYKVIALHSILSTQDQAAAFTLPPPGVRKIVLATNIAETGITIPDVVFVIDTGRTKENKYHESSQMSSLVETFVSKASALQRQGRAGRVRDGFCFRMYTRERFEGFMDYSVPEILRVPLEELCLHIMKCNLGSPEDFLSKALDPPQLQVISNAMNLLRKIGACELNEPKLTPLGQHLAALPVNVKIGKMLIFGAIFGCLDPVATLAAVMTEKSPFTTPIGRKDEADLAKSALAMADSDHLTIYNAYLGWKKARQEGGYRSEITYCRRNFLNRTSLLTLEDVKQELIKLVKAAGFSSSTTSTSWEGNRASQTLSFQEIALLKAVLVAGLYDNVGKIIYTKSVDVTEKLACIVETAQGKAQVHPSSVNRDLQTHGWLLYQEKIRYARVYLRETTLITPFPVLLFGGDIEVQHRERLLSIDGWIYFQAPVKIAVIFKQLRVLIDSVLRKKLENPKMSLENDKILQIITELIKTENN

[12] = organism: Homo sapiens; assay: Inhibition of NMD in human HCT116 cells assessed as upregulation of SC35 1.6 kb mRNA expression level at 1 uM after 6 hrs by qPCR analysis relative to control; format: cell-based
How it was run: (§3)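 HCT-116 colorectal carcinoma cells treated for 6 h at 1, 3 or 10 μM. SC35 1.6 kb mRNA level expressed as fold change relative to control. Data representative of three independent experiments.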

[13] = organism: Homo sapiens; assay: Inhibition of NMD in human HCT116 cells assessed as upregulation of SC35 1.6 kb mRNA expression level at 3 uM after 6 hrs by qPCR analysis relative to control; format: cell-based; how it was run: as §3
[14] = organism: Homo sapiens; assay: Inhibition of NMD in human HCT116 cells assessed as upregulation of SC35 1.6 kb mRNA expression level at 10 uM after 6 hrs by qPCR analysis relative to control; format: cell-based; how it was run: as §3
[15] = test system: Mus musculus; assay: In vivo inhibition of NMD in BALB/cA Jc1 nude mouse xenografted with human HCT116 cells assessed as upregulation of SC35 1.6 kb mRNA expression level in tumor at 100 mg/kg, po administered as single dose measured after 4 hrs by qPCR analysis relative to control; format: functional
How it was run: (§4)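 HCT-116 xenograft mice given a single oral dose of 100 mg/kg in a solubilizing formulation. Tumour SC35 1.6 kb mRNA expression measured at 4, 8 and 24 h after dosing.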

[16] = test system: Mus musculus; assay: In vivo inhibition of NMD in BALB/cA Jc1 nude mouse xenografted with human HCT116 cells assessed as upregulation of SC35 1.6 kb mRNA expression level in tumor at 100 mg/kg, po administered as single dose measured after 8 hrs by qPCR analysis relative to control; format: functional; how it was run: as §4
[17] = test system: Mus musculus; assay: In vivo inhibition of NMD in BALB/cA Jc1 nude mouse xenografted with human HCT116 cells assessed as upregulation of SC35 1.6 kb mRNA expression level in tumor at 100 mg/kg, po administered as single dose measured after 24 hrs by qPCR analysis relative to control; format: functional; how it was run: as §4
[18] = test system: HCT-116; assay: Antitumor activity against human HCT116 cells xenografted in BALB/cA Jc1 nude mouse assessed as reduction in tumor volume at 100 mg/kg, po bid administered for 14 days measured twice per week relative to control; format: functional
How it was run: (§5)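 HCT-116 xenograft mice dosed orally at 100 mg/kg twice daily for 14 days in a solubilizing formulation. Efficacy expressed as T/C versus a vehicle group, with Dunnett's test; body weight change monitored over the study.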

[19] = test system: Mus musculus; assay: Toxicity in BALB/cA Jc1 nude mouse xenografted with human HCT116 cells assessed as reduction in body weight at 100 mg/kg, po bid administered for 14 days measured twice per week; format: organism-based; set-up: scale not given: the % may be the effect or the level left; conditions: in vivo, 336 h; how it was run: as §5

Compound | IC50 [1] [nM] | solubility [2] [µg/mL] | microsomal CLint [3] [µL/min/mg] | AUC(0-t) at 8 h [4] [ng·h/mL] | bioavailability [5] [%] | other results
O=C(c1c[nH]c(=O)c2ccccc12)N1CCN(C(=O)c2ccc(Cl)cc2)C(c2ccc(Cl)cc2)C1 (configuration not stated) | 1300 | – | – | – | – | –
O=C(c1c[nH]c(=O)c(-c2cccc(C(F)(F)F)c2)c1)N1CCN(C(=O)c2ccc(Cl)cc2)C(c2ccc(Cl)cc2)C1 (configuration not stated) | 700 | – | – | – | – | –
O=C(c1c[nH]c(=O)c(-c2ccccc2)c1)N1CCN(C(=O)c2ccc(Cl)cc2)C(c2ccc(Cl)cc2)C1 (configuration not stated) | 410 | – | – | – | – | –
O=C(c1c[nH]c(=O)c(-c2ccccc2Cl)c1)N1CCN(C(=O)c2ccc(Cl)cc2)C(c2ccc(Cl)cc2)C1 (configuration not stated) | 420 | – | – | – | – | –
CS(=O)(=O)c1cccc(-c2cc(C(=O)N3CCN(C(=O)c4ccc(Cl)cc4)C(c4ccc(Cl)cc4)C3)c[nH]c2=O)c1 (configuration not stated) | 490 | – | – | – | – | –
O=C(c1cnn2cc(Br)ccc12)N1CCN(C(=O)c2ccc(Br)cc2)[C@@H](c2ccc(Cl)cc2)C1 | – | 0.46 (≈ 0.763 µM) | 227 | 9 | 5.7 | GI50 [6]: 3060 nM; efflux ratio [7]: 0.9
N#Cc1cccc(-c2cc(C(=O)N3CCN(C(=O)c4ccc(Cl)cc4)C(c4ccc(Cl)cc4)C3)c[nH]c2=O)c1 (configuration not stated) | 190 | – | – | – | – | –
O=C(c1cncc2ccccc12)N1CCN(C(=O)c2ccc(Br)cc2)[C@@H](c2ccc(Cl)cc2)C1 | 1600 | 5.1 (≈ 9.54 µM) | 202 | 1.5 | 0.4 | –
O=C(c1c[nH]c(=O)c2ccccc12)N1CCN(C(=O)c2ccc(Br)cc2)[C@@H](c2ccc(Cl)cc2)C1 | 290 | 11 (≈ 20 µM) | 16 | 97.3 | 9.6 | –
N#Cc1cccc(-c2cc(C(=O)N3CCN(C(=O)c4ccc(Br)cn4)[C@@H](c4ccc(Cl)cc4)C3)c[nH]c2=O)c1 | 50 | 2.4 (≈ 3.98 µM) | 113 | – | – | efflux ratio [7]: 35
Cn1cc(C(=O)N2CCN(C(=O)c3ccc(Br)cn3)[C@@H](c3ccc(Cl)cc3)C2)cc(-c2cccc(C#N)c2)c1=O | 100 | 12 (≈ 19.5 µM) | 6 | 147 | 16.1 | IC50 [8]: > 100000 nM; IC50 [9]: > 100000 nM; IC50 [10]: > 100000 nM; IC50 [11]: > 100000 nM; fold change (FC) [12]: 2.17; fold change (FC) [13]: 8.41; fold change (FC) [14]: 19.1; GI50 [6]: 1340 nM; fold change (FC) [15]: 4; fold change (FC) [16]: 2.5; fold change (FC) [17]: 1.2; T/C [18]: 54%; Activity [19]: < 5%; efflux ratio [7]: 25
O=C(c1ccnc2ccccc12)N1CCN(C(=O)c2ccc(Br)cc2)[C@@H](c2ccc(Cl)cc2)C1 | 2700 | 3.2 (≈ 5.98 µM) | 143 | 129 | 19.7 | –
O=C(c1c[nH]c(=O)c(-c2ccc(Cl)cc2)c1)N1CCN(C(=O)c2ccc(Cl)cc2)C(c2ccc(Cl)cc2)C1 (configuration not stated) | 1100 | – | – | – | – | –
O=C(c1cnn2cc(Br)ccc12)N1CCN(C(=O)c2ccc(Br)cn2)[C@@H](c2ccc(Cl)cc2)C1 | 280 | 3.8 (≈ 6.29 µM) | 207 | 55.9 | 11.4 | –
O=C(c1c[nH]c(=O)c(-c2cccc(Cl)c2)c1)N1CCN(C(=O)c2ccc(Cl)cc2)C(c2ccc(Cl)cc2)C1 (configuration not stated) | 290 | – | – | – | – | –
